pIC50: −log10 of the molar value.
Key:
[1] = biological target: Aldo-keto reductase family 1 member B1 (Rattus norvegicus) (UniProt P07943); experiment: Inhibition of rat kidney NADPH-dependent aldose reductase assessed as DL-glyceraldehyde conversion to glycerol at 1 uM preincubated for 20 mins followed by NADPH addition measured after 5 mins by UV-Visible spectrophotometric analysis relative to control
Method in brief: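 Enzyme source: supernatant of rat kidney homogenized in ice-cold 50 mM potassium phosphate pH 7.4, centrifuged 12,000 rpm 30 min, stored at -80 °C. Assay mix: 0.1 M potassium phosphate pH 6.2, DL-glyceraldehyde, lithium sulphate, mercaptoethanol. Compound (1 µM in DMSO) preincubated with enzyme 20 min at 37 °C. Blank without NADPH incubated 5 min at 37 °C. NADPH added to start. A340 decrease read. %inhibition = 100-[T/C]×100.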

[2] = biological target: Aldo-keto reductase family 1 member B1 (Rattus norvegicus, UniProt P07943); experiment: (§1) Inhibition of rat kidney NADPH-dependent aldose reductase assessed as DL-glyceraldehyde conversion to glycerol preincubated for 20 mins followed by NADPH addition measured after 5 mins by UV-Visible spectrophotometric analysis
[3] = biological target: Aldo-keto reductase family 1 member B1 (Rattus norvegicus) (UniProt P07943); experiment: as §1

| inhibition [1] | pIC50 [2] | inhibition [3] | Compound |
| --- | --- | --- | --- |
| < 50% | – | – | N#CC(=C\c1ccc(Cl)cc1)/C=C1\SC(=S)NC1=O |
| < 50% | – | – | CCc1ccc(/C=C(C#N)/C=C2\SC(=S)N(c3ccc(C(=O)O)cc3)C2=O)cc1 |
| < 50% | – | – | N#CC(=C\c1ccc(Cl)cc1)/C=C1\SC(=S)N(CC(=O)O)C1=O |
| < 50% | – | – | N#CC(=C\c1ccc(Br)cc1)/C=C1\SC(=S)N(CC(=O)O)C1=O |
| < 50% | – | – | N#CC(=C\c1cccc2ccccc12)/C=C1\SC(=S)NC1=O |
| < 50% | – | – | COc1ccc(/C=C(C#N)/C=C2\SC(=S)N(c3ccc(CC(=O)O)cc3)C2=O)cc1 |
| < 50% | – | – | N#CC(=C\c1ccc(Br)cc1)/C=C1\SC(=S)NC1=O |
| < 50% | – | – | Cc1ccc(/C=C(C#N)/C=C2\SC(=S)N(c3ccc(CC(=O)O)cc3)C2=O)cc1 |
| < 50% | – | – | Cc1ccc(/C=C(C#N)/C=C2\SC(=S)N(CC(=O)O)C2=O)cc1 |
| < 50% | – | – | COc1ccc(/C=C(C#N)/C=C2\SC(=S)N(CC(=O)O)C2=O)cc1 |
| < 50% | – | – | CC(C)c1ccc(/C=C(C#N)/C=C2\SC(=S)N(CC(=O)O)C2=O)cc1 |
| < 50% | – | – | N#CC(=C\c1cccc2ccccc12)/C=C1\SC(=S)N(c2ccc(C(=O)O)cc2)C1=O |
| < 50% | – | – | N#CC(=C\c1cccs1)/C=C1\SC(=S)N(CC(=O)O)C1=O |
| < 50% | – | – | N#CC(=C\c1ccc(C(F)(F)F)cc1)/C=C1\SC(=S)N(CC(=O)O)C1=O |
| < 50% | – | – | N#CC(=C\c1ccco1)/C=C1\SC(=S)NC1=O |
| < 50% | – | – | CC(C)c1ccc(/C=C(C#N)/C=C2\SC(=S)NC2=O)cc1 |
| < 50% | – | – | N#CC(=C\c1ccc(F)cc1)/C=C1\SC(=S)NC1=O |
| < 50% | – | – | Cc1ccc(/C=C(C#N)/C=C2\SC(=S)N(c3ccc(C(=O)O)cc3)C2=O)cc1 |
| < 50% | – | – | CCc1ccc(/C=C(C#N)/C=C2\SC(=S)N(CC(=O)O)C2=O)cc1 |
| < 50% | – | – | CC(C)c1ccc(/C=C(C#N)/C=C2\SC(=S)N(c3ccc(CC(=O)O)cc3)C2=O)cc1 |

| inhibition [1] | pIC50 [2] | inhibition [3] | Compound |
| --- | --- | --- | --- |
| < 50% | – | – | N#CC(=C\c1ccccc1)/C=C1\SC(=S)N(c2ccc(CC(=O)O)cc2)C1=O |
| < 50% | – | – | CCc1ccc(/C=C(C#N)/C=C2\SC(=S)NC2=O)cc1 |
| < 50% | – | – | COc1ccc(/C=C(C#N)/C=C2\SC(=S)NC2=O)cc1 |
| < 50% | – | – | N#CC(=C\c1ccco1)/C=C1\SC(=S)N(c2ccc(C(=O)O)cc2)C1=O |
| < 50% | – | – | N#CC(=C\c1ccc(F)cc1)/C=C1\SC(=S)N(c2ccc(C(=O)O)cc2)C1=O |
| > 50% | 6.66 | Dose-dependent effect | N#CC(=C\c1ccccc1)/C=C1\SC(=S)N(c2ccc(C(=O)O)cc2)C1=O |
| > 50% | 6.07 | Dose-dependent effect | N#CC(=C\c1cccs1)/C=C1\SC(=S)NC1=O |
| < 50% | – | – | CC(C)c1ccc(/C=C(C#N)/C=C2\SC(=S)N(c3ccc(C(=O)O)cc3)C2=O)cc1 |
| < 50% | – | – | N#CC(=C\c1ccc(Cl)cc1)/C=C1\SC(=S)N(c2ccc(C(=O)O)cc2)C1=O |
| > 50% | 6.16 | Dose-dependent effect | Cc1ccc(/C=C(C#N)/C=C2\SC(=S)NC2=O)cc1 |
| < 50% | – | – | N#CC(=C\c1ccc(F)cc1)/C=C1\SC(=S)N(CC(=O)O)C1=O |
| < 50% | – | – | N#CC(=C\c1ccc(Br)cc1)/C=C1\SC(=S)N(c2ccc(C(=O)O)cc2)C1=O |
| > 50% | 6.17 | Dose-dependent effect | N#CC(=C\c1ccco1)/C=C1\SC(=S)N(CC(=O)O)C1=O |
| < 50% | – | – | CCc1ccc(/C=C(C#N)/C=C2\SC(=S)N(c3ccc(CC(=O)O)cc3)C2=O)cc1 |
| < 50% | – | – | N#CC(=C\c1ccccc1)/C=C1\SC(=S)NC1=O |
| > 50% | 6.12 | Dose-dependent effect | N#CC(=C\c1ccccc1)/C=C1\SC(=S)N(CC(=O)O)C1=O |
| < 50% | – | – | COc1ccc(/C=C(C#N)/C=C2\SC(=S)N(c3ccc(C(=O)O)cc3)C2=O)cc1 |
| < 50% | – | – | N#CC(=C\c1cccc2ccccc12)/C=C1\SC(=S)N(CC(=O)O)C1=O |
| < 50% | – | – | N#CC(=C\c1cccs1)/C=C1\SC(=S)N(c2ccc(C(=O)O)cc2)C1=O |

Reference: ChEMBL document CHEMBL3098068 (Eur J Med Chem, 2014)
